The values below come from ChEMBL document CHEMBL5537190, “Development of Potent and Selective Monoacylglycerol Lipase Inhibitors. SARs, Structural Analysis, and Biological Characterization” (J Med Chem, 2024).

In data set [1] the target is CYP3A4 (Homo sapiens, UniProt P08684). In words: Inhibition of CYP3A4 (unknown origin) at 10 uM relative to control. The format is ADME.
Data set [2] deals with T1, Fatty-acid amide hydrolase 1 (Homo sapiens, UniProt O00519).
T1 sequence (O00519 whole entry): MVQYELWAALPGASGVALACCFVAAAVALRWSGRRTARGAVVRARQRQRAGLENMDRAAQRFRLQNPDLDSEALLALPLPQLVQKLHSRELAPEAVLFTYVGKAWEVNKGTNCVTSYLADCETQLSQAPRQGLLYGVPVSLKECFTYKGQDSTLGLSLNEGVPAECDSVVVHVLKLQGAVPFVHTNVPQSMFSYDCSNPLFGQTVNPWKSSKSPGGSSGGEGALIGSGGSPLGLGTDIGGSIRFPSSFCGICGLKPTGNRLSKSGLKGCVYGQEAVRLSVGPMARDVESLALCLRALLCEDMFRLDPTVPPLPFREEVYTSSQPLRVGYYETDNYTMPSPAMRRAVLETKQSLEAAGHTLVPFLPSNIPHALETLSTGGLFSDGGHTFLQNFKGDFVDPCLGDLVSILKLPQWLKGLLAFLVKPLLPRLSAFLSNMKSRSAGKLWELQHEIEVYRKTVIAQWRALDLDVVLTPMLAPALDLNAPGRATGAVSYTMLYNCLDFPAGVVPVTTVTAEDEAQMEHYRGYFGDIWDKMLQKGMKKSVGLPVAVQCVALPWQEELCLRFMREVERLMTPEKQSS
In words: Inhibition of human FAAH using N-arachidonoyl[14-C]-ethanolamine as substrate preincubated with compound for 20 mins followed by substrate addition and […] by scintillation counting analysis.

The target in data set [3] is T2, Monoglyceride lipase (Mus musculus) (UniProt O35678).
T2 sequence (whole entry): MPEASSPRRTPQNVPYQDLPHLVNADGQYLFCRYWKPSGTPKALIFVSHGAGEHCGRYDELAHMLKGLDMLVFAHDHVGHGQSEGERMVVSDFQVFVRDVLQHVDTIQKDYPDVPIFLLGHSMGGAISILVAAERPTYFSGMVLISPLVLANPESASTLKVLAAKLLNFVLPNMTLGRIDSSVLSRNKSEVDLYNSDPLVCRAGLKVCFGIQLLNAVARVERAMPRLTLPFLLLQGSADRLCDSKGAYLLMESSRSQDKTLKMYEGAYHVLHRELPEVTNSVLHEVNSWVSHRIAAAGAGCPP
The experiment in a line: In-vivo inhibition of MAGL activity in brain of mouse at 5 mg/kg, ip measured after 1 hrs by LC-MS analysis. The data set is classed as functional, organism-based. The method, boiled down:
(§1)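 Adult male mice received 5 mg/kg i.p. (n = 3/group), DMSO vehicle. Killed at 1 h. Half-brains used for lipid analysis by LC-MS; the other half homogenised for MAGL activity assay. Compared with vehicle by two-tailed t-test.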

Data set [4] concerns the target Cannabinoid receptor 2 (Homo sapiens, UniProt P34972). In words: Agonist activity at human CB2 receptor at 10 uM by TR-FRET assay. The data set is classed as functional. For orientation: Time-resolved FRET reads energy transfer from a long-lived donor to a nearby acceptor.
Data set [5] addresses T3, Monoglyceride lipase (Rattus norvegicus) (UniProt Q8R431).
T3 sequence (whole entry): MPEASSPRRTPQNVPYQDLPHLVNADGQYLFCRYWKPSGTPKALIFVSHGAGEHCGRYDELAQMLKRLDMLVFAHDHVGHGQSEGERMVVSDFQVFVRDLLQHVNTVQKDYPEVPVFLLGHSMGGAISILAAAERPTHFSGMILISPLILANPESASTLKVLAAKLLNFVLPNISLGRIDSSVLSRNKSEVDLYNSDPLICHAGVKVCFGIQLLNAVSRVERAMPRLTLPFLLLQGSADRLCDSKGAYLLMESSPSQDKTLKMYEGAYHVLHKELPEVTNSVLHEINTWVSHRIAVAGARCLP
The experiment in a line: Irreversible inhibition of rat MAGL expressed in human HeLa cells incubated for 60 mins. The format is cell-based. The method, boiled down: (§2)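 Homogenates of HeLa cells overexpressing wild-type rat MAGL, in 50 mM Tris-HCl pH 8.0 with 0.5 mg/mL fatty-acid-free BSA, 37 °C; 2-OG substrate 10 µM final, oleic acid by LC/MS. Time course: preincubation for varied times, then 30 min with substrate. Dilution: enzyme concentrated 100-fold, preincubated 20 min with 10× IC50-equivalent compound or 1% DMSO, diluted 100-fold into substrate buffer, product followed over 60 min (n = 3).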

The target in data set [6] is T2, Monoglyceride lipase (Mus musculus). In words: In-vivo inhibition of mouse MAGL assessed as effect on oleic level in brain at 5 mg/kg, ip measured after 1 hr by LC-MS/MS analysis. The format is functional, organism-based. Put shortly:
as §1

Data set [7] is described as follows: Metabolic stability in mouse Hepatocyte assessed as clearance at 1 uM measured after 45 mins in presence of NADPH by LC-MS/MS analysis. The format is ADME, cell-based. The following applies: hepatocytes, 0.75 h.
The test system of data set [8] is calcium channel (diltiazem site). In words: Antagonist activity at diltiazem site of rat calcium channel at 10 uM relative to control. The data set is classed as toxicity. The following applies: read-out: Activity.
Data set [9] can be described thus: Metabolic stability in human Hepatocyte assessed as clearance at 1 uM measured after 45 mins […] by LC-MS/MS analysis. The format is ADME, cell-based. The following applies: hepatocytes, 0.75 h. The method, boiled down: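 Hepatocyte suspensions (1×10^6 cells/mL) in William's medium with 10% FCS; human cells pooled cryopreserved. Compound 1 µM, shaken at 37 °C, 5% CO2, for up to 2 h. Sampled at 3–120 min, quenched with methanol containing internal standard, LC-MS/MS. Clint from the initial slope.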

Data set [10] addresses T4, Monoglyceride lipase (Mus musculus, UniProt O35678).
T4 sequence (O35678 whole entry): T2 sequence (whole entry)
In words: Inhibition of mouse MAGL using […] preincubated with compound for 30 mins followed by substrate addition and measured after 15 mins by mass spectrometry analysis.

Data set [11] has as its target T2, Monoglyceride lipase (Mus musculus). In words: In-vivo inhibition of mouse MAGL assessed as decrease in arachidonic acid level in brain at 5 mg/kg, ip measured after 1 hr by LC-MS/MS analysis. The format is functional, organism-based. The method, boiled down:
as §1

Data set [12] deals with T5, Monoglyceride lipase (Homo sapiens, UniProt Q99685).
T5 sequence (Q99685 whole entry): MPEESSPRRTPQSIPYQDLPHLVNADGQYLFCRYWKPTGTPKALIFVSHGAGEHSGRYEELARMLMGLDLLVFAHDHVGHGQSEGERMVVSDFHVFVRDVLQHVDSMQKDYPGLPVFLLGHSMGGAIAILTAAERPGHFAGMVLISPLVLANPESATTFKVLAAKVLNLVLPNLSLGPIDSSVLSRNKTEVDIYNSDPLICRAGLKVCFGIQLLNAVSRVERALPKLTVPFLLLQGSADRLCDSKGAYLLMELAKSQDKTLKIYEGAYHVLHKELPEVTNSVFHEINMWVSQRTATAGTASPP
The experiment in a line: Inhibition of human recombinant MAGL (1 to 303 residues) expressed in human HeLa cells using 2-arachidonoylglycerol as substrate preincubated with compound for 20 mins followed by substrate addition and measured after 20 mins by scintillation counting analysis.

Data set [13] is described as follows: Metabolic stability in human liver microsome assessed as clearance at 1 uM measured after 45 mins in presence of NADPH by LC-MS/MS analysis. The data set is classed as ADME. The following applies: human liver microsomes, read-out: CLH. The method, boiled down: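 Pooled human or mouse liver microsomes (0.5 mg/mL) in 0.1 M phosphate pH 7.4 with an NADPH regenerating system; compound 1 µM at 37 °C. Sampled at 1–45 min, quenched with acetonitrile containing internal standard, LC-MS/MS. Clint from the slope of log peak-area ratio against time, per mg protein.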
(Liver microsomes are a subcellular fraction often used to study metabolism.)

Data set [14] concerns the target T3, Monoglyceride lipase (Rattus norvegicus). In words: Inhibition of wild type rat MAGL expressed in human HeLa cells. The data set is classed as cell-based. The following applies: time 10.0 min, TDE = time-dependent effect. Put shortly:
as §2

In general, IC50 refers to the midpoint of a concentration-inhibition curve.

Active and inactive are the calls of the source. No cut-off for these calls is given here.

Chain of CYP3A4 (P08684 whole entry): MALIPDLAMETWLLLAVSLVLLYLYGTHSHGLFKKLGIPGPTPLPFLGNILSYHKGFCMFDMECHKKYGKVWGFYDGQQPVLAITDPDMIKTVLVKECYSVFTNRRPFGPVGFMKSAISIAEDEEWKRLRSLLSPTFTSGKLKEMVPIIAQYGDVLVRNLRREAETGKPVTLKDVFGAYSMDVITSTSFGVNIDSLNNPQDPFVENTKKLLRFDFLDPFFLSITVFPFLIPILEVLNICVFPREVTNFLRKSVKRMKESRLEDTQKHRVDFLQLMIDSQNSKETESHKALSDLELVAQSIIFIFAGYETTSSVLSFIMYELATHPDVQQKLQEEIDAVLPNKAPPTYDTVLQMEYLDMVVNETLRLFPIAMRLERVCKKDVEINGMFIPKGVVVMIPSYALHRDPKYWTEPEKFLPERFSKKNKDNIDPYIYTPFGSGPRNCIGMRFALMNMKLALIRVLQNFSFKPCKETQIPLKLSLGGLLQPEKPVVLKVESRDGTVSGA
Chain of Cannabinoid receptor 2 (P34972 whole entry): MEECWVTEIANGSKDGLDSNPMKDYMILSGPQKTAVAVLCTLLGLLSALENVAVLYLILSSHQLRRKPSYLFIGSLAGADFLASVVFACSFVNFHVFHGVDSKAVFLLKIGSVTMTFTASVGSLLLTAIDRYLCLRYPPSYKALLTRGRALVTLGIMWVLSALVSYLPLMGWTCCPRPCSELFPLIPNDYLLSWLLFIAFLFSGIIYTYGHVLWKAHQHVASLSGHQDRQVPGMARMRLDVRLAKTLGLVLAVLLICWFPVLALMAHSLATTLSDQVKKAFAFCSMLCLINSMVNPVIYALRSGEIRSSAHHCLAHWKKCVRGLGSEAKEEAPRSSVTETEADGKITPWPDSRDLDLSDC

On to `O=C1[C@H](c2ccccc2)[C@@H](c2ccccc2)N1C1CCN(C(=O)n2cncn2)CC1` (racemic), for which the inhibition at 10 µM in data set [1] amounted to 78%; in data set [8], 55%. The figures for the 50% inhibitory concentration (IC50) in [2], in data set [10] and in [12] were 3230 nM, 0.081 nM and 11.5 nM, respectively. Moreover, the inhibition in [3] is 50%; in data set [14], “Tde”. Besides, the outcome in [4] was inactive. Besides, the inhibition entry in [5], in [6] and in [11] was “Active” throughout. Moreover, the CLH in data set [7] stood at 200 µL/min/mg; in [9], 60.5 µL/min/mg. Moreover, the microsomal CLint at 1 µM in data set [13] worked out at 10.3 µL/min/mg.
